Shown is part of a subset that was picked to be rich in hits.
Cardio protect: cardioprotection against H2O2-induced cell death, primary screen, uHTS, H9c2 cells, ATPLite luminescence. H9c2 cardiomyocytes, H2O2 injury protection, 2 h. protection from H2O2 cell death, % at 20 µM. 360,000 compounds, 0.63% hits. AID 588492, 2011;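 active = compounds giving at least 50% protection of heart cells from peroxide-induced death in the single-dose screen, raw or plate-pattern-corrected value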
CHOP inh: inhibitors of CHOP promoter induction, primary screen, cell-based, unfolded protein response, luciferase reporter; CHO-K1 CHOP-promoter luciferase, tunicamycin-induced, 15-18 h; inhibition, % at 10 µM; 220,000 compounds, 3.8% hits;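 active = compounds that reduced the stress-induced luciferase reporter signal by more than about 70% of percent inhibition, limit read from the data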
XBP1 UPR activ: activators of adaptive XBP1 UPR arm, primary screen, cell-based, CHO-XBP1 luciferase reporter, luminescence, uHTS; AID 463104, 2010; activation, % at 20 µM; 330,000 compounds, 0.33% hits; IRE1-XBP1 UPR activation; percent of tunicamycin response, DMSO as zero;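 active = versus positive control, 20 µM dose yields 30% or more activation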
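Material – CHO cell line with stable XBP1 luciferase reporter · Buffer or medium – F12 plus 10% FBS · Compound – single point, 20 µM final compound, 1% DMSO · Schedule – 16-18 h cell attachment at 37 °C, then 6 h compound exposure · Signal – Steady-Glo luminescence read · Benchmarks – high control tunicamycin 10 µg/mL final, low control DMSO vehicle only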
CHOP UPR activ: activators of apoptotic CHOP UPR arm, primary screen, cell-based, CHO-CHOP luciferase reporter, luminescence, uHTS. UPR activation; percent of tunicamycin response over DMSO baseline. activation, % at 10 µM. 330,000 compounds, 0.34% hits. AID 449763, 2010;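 active = at 10 µM dose, activation of 40% or more, normalized to positive control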
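System: CHO-CHOP luciferase reporter cell line | Buffer or medium: F12 medium containing 10% fetal bovine serum | Doses: One dose, 10 µM in 0.5% DMSO | Times: 6 h compound exposure at 37 °C after overnight seeding | Signal: Luciferase luminescence | Read-out: % activation vs tunicamycin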
hiPSC survival: enhancers of single-cell hiPSC survival, primary screen, ATPlite luminescence. 100% = ROCK inhibitor wells, 0% = DMSO. survival enhancement, % at 20 µM. 360,000 compounds, 0.044% hits. AID 602274, 2012; in the data active = survival enhancement above about 18%;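 note: cells exposed to compounds for 16 hours before the ATP read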
CHOP inh conf: retest of CHOP induction inhibitors, confirmation, cell-based | CHO-CHOP promoter luciferase reporter, tunicamycin-induced, luminescence | inhibition, % at 10 µM | shares compounds with CHOP inh | 2,100 compounds, 45% hits;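 active = mean of three repeat readings of reporter signal inhibition above a set limit, cut at about 70% in these data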
Numbers stand for hits; i = inactive; nt = no result given.

SMILES | Cardio protect | CHOP inh | XBP1 UPR activ | CHOP UPR activ | hiPSC survival | CHOP inh conf
CC(=O)Nc1ccc(CN(C)c2c(C)nc3ccc(C(=O)N(C)Cc4ccccc4)cn23)cc1 | i | nt | nt | nt | i | nt
Cc1nn(-c2ccccc2)c(C)c1/C=N/n1c(-c2ccc(Cl)cc2)n[nH]c1=S | i | 103 | i | i | i | i
COc1cccc(NC(=O)C2(C)CCN2C(=O)CC2CC2)c1 (stereo not given) | i | nt | nt | nt | i | nt
COc1cccc(OC)c1OCCCCc1c(C)n[nH]c1C | i | i | i | i | i | nt
OCCCNC(=S)Nc1ccc2nccnc2c1 | i | i | i | i | i | nt
CC(C)(C)n1nnnc1C(c1ccccc1)N1CCN(CCN2CCOCC2)CC1 (stereo not given) | nt | nt | nt | nt | i | nt
CCc1nc2c(OCc3ccc(F)c(F)c3)cccn2c1N(C)C(=O)c1ccc(C)cc1 | i | nt | nt | nt | i | nt
CCOC(=O)c1cc(-c2ccccc2)nc2c1c(C)nn2-c1ccccn1 | i | 103 | i | i | i | 108
Cc1ccccc1-c1noc(-c2ccc(O)cc2)n1 | i | 105 | i | i | i | i
COc1cccc(N2CCN(c3ccc4nnc(CCC(=O)N5CCC(C)CC5)n4n3)CC2)c1 | i | nt | i | i | i | nt
CCOc1nc(C)ccc1-c1noc(-c2ccccc2OC)n1 | i | 72 | i | i | i | nt
CCCOC(=O)COC(=O)c1ccccc1NC(=O)c1ccccc1 | i | i | i | i | i | nt
Fc1c(F)c(C(F)(F)F)c(F)c(F)c1N/N=C\c1cccs1 | i | 101 | i | i | i | 89
Nn1c(Nc2ccccc2)nc2sc3c(c2c1=O)CCC3 | i | 96 | nt | nt | i | i
CSc1ccccc1NC(=O)COc1ccc(Cl)cc1Cl | i | i | i | i | i | nt
Cc1c(OCc2ccccc2)c(=O)ccn1Cc1ccc(Cl)cc1 | i | 105 | i | i | i | i
O=C(COc1ccc(Cl)cc1Cl)Nc1ccccn1 | i | 100 | i | i | i | 92
COCCNC(=O)C1(C)CCCN(C(=O)c2ccc(C#N)cc2)C1 (stereo not given) | i | nt | nt | nt | i | nt
COc1cc(OC)nc(C(NC(=O)C2CCN(Cc3c[nH]c4ccccc34)CC2)c2ccc(Cl)cc2)n1 (stereo not given) | i | nt | nt | nt | i | nt
Cc1ccc(-c2n[nH]c(=O)c3ccccc23)cc1S(=O)(=O)Nc1ccc(F)cc1 | i | i | i | i | i | nt
Cc1ccc(NC(=O)c2cc(N3C(=O)C=CC3=O)ccc2N2CCOCC2)cc1Cl | i | 100 | nt | nt | i | i
O=[N+]([O-])c1ccc2oc(/C=C/c3ccc(O)cc3)nc2c1 | i | nt | nt | nt | i | nt
Cc1cc2nc(NC(=O)C3(C)CCN(C)C3)[nH]c2cc1C (stereo not given) | i | nt | nt | nt | i | nt
CN(C)c1ccc(C(CNS(=O)(=O)c2ccc(F)c(F)c2)c2c[nH]c3ccccc23)cc1 (stereo not given) | i | 110 | i | i | i | 116
O=c1c(Cl)c(Cl)cnn1-c1ccccc1 | i | 101 | nt | nt | i | 96
SMILES | Cardio protect | CHOP inh | XBP1 UPR activ | CHOP UPR activ | hiPSC survival | CHOP inh conf
COc1ccc(N2C(=O)CC(Sc3nnc(-c4ccccc4)o3)C2=O)cc1 (stereo not given) | i | 109 | i | i | i | i
Cc1c(C(=O)OCC(=O)N2CC(=O)Nc3ccccc32)oc2ccc(Br)cc12 | i | 104 | i | i | i | i
CCOc1ccccc1N1CCN(S(=O)(=O)c2ccc3c4c(cccc24)C(=O)N3)CC1 | i | 99 | i | i | i | i
CCc1cc(SC#N)cc(CC)c1NC(=O)CCl | i | 97 | i | i | i | i
Cc1noc(C)c1S(=O)(=O)NC(=O)C1(C)CCN1C(=O)CC(c1ccccc1)c1ccccc1 (stereo not given) | i | nt | nt | nt | i | nt
S=c1[nH]nc(COc2ccccc2)n1/N=C/C(Cl)=C/c1ccccc1 | i | 103 | i | i | i | i
O=Cc1s/c(=N\S(=O)(=O)c2ccccc2)n(CCCCl)c1Cl | i | 107 | nt | nt | i | 112
C[C@H](O)[C@@]1(O)CC[C@H]2[C@@H]3CC[C@@H]4C[C@H](O)CC[C@]4(C)[C@H]3CC[C@@]21C | i | nt | i | i | i | nt
O=C1CC(c2ccco2)CC(O)=C1C=Nc1ccc(Br)cc1 (stereo not given) | i | 87 | i | i | i | nt
COc1ccc(Br)cc1CN(C)C(C)C(=O)Nc1cc([N+](=O)[O-])ccc1OC (stereo not given) | i | i | i | i | i | nt
CCCNC(=O)c1cc(S(=O)(=O)N2CCC3(CC2)OCCO3)ccc1F | i | nt | nt | nt | i | nt
Cc1cccc(C)c1N1CCN(c2ccc3nnc(C(F)(F)F)n3n2)CC1 | i | 106 | i | i | i | 102
Cc1ccc(CNCC(O)(c2ccccc2)c2ccc(Cl)cc2)cc1 (stereo not given) | i | 99 | nt | nt | i | 135
Cc1cc(Cl)ccc1OCC(=O)NCCOc1nc(N2CCCCC2)nc(N2CCOCC2)n1 | i | 89.2 | i | i | i | nt
CCc1ccc(/C=C2\SC(=S)N(CCCC(=O)N(CCO)c3ccccc3)C2=O)cc1 | i | nt | nt | nt | i | nt
Cc1ccccc1-n1nc2c(c1NC(=O)c1ccc3c(c1)OCO3)CS(=O)(=O)C2 | i | nt | i | i | i | nt
COc1ccccc1CNC(=O)COC(=O)/C=C/c1ccc2ccccc2n1 | i | nt | i | i | i | nt
Cc1cc(NC(=O)c2ccc3nc(-c4ccccc4)c(-c4ccccc4)nc3c2)no1 | i | 78.4 | i | i | i | nt
CC1CC(=O)Nc2ccccc2N1C(=O)CSc1ccc2ccccc2n1 (stereo not given) | i | nt | i | i | i | nt
Cc1ccc(-c2nc(-c3ccccn3)no2)cc1 | i | nt | i | i | i | 124
CCOc1ccc(-c2nnc3ccc(SCC(=O)Nc4nc5ccccc5s4)nn23)cc1 | i | 70 | i | i | i | nt
CCCn1c(C(C)Nc2nc(-c3ccc(C)cc3)cs2)nc2cc(Cl)c(Cl)cc21 (stereo not given) | i | nt | i | i | i | nt
COc1ccc(NC(=O)/C(Cl)=C(/Cl)S(=O)Cc2ccc(Cl)cc2)cn1 (stereo not given) | i | 107 | i | i | i | 140

Screening results (PubChem)
